We go through 15 compounds from ChEMBL document CHEMBL4028897 (J Med Chem, 2017).

Active and inactive are the calls of the source. No cut-off for these calls is given here.

Experiment [1] addresses T1, D(3) dopamine receptor (Homo sapiens, UniProt P35462). Kind of experiment: Displacement of [125I]ABN from human dopamine D3 receptor expressed in HEK293 cell membranes after 60 mins by scintillation counting method. (In general: In a radioligand displacement assay an active substance lowers the binding of a labelled ligand.)
Experiment [2] has as its target D(2) dopamine receptor (Homo sapiens, UniProt P14416). Put plainly: Displacement of [125I]ABN from human dopamine D2 long receptor expressed in HEK293 cell membranes after 60 mins by scintillation counting method. A digest of the protocol:
(§1)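 Nonspecific binding defined with 20 μM (+)-butaclamol. Inhibitor spanned 5 log units, two concentrations per decade, in triplicate. Stopped with ice-cold Tris/NaCl wash and glass-fiber filtration.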

The target in experiment [3] is T2, 5-hydroxytryptamine receptor 1A (Homo sapiens, UniProt P08908).
T2 sequence (P08908 whole entry): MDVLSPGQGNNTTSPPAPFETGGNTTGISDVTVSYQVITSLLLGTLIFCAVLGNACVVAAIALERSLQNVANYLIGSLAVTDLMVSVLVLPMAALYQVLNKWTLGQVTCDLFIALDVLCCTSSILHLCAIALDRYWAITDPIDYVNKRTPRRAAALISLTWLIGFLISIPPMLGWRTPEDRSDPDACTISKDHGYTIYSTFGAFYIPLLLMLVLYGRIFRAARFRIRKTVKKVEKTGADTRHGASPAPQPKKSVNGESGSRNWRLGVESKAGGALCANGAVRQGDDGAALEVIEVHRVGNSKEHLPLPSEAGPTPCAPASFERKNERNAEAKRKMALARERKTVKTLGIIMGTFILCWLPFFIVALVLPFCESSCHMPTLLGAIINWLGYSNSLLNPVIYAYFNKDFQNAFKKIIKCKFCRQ
Put plainly: Displacement of [3H]8-OH-DPAT from human 5-HT1A receptor expressed in CHO-K1 cell membranes after 60 mins by scintillation counting method. A digest of the protocol: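 CHO-K1 membranes expressing human 5-HT1AR in 50 mM Tris-HCl, 10 mM MgSO4, 0.5 mM EDTA, 0.1% ascorbic acid, pH 7.4. […] Nonspecific binding with 10 μM metergoline. Competitor over 5 log units, two per decade, in triplicate. Ice-cold 10 mM Tris-HCl (pH 7.4) wash, glass-fiber filtration.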

The target in experiment [4] is 5-hydroxytryptamine receptor 2A (Homo sapiens) (UniProt P28223). Kind of experiment: Binding affinity to 5-HT2A receptor (unknown origin).
Experiment [5] concerns the target T3, 5-hydroxytryptamine receptor 2C (Homo sapiens) (UniProt P28335).
T3 sequence (whole entry): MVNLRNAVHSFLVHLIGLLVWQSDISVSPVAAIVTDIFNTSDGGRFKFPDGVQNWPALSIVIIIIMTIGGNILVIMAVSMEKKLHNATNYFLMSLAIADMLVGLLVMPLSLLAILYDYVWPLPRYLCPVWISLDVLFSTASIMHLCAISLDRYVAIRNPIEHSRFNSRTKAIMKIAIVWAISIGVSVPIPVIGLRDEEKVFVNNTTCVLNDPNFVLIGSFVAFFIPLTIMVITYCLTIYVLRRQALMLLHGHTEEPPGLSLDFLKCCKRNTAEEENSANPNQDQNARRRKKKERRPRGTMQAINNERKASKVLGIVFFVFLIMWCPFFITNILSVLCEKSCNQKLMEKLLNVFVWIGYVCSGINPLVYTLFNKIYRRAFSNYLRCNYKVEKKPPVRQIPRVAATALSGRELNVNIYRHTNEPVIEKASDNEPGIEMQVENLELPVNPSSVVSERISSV
Kind of experiment: Binding affinity to 5-HT2C receptor (unknown origin).

Experiment [6] concerns the target T1, D(3) dopamine receptor. Put plainly: Partial agonist activity at human dopamine D3 receptor expressed in human U2OS cells assessed as inhibition of forskolin-dependent stimulation of adenylyl cyclase at 10 times Ki. It counts as functional, cell-based.
For experiment [7], the species on record is Homo sapiens. Put plainly: Selectivity ratio of Ki for human dopamine D2 long receptor to Ki for human dopamine D3 receptor. Summed up:
as §1

In experiment [8] the target is T1, D(3) dopamine receptor. Kind of experiment: Agonist activity at human ProLink-tagged dopamine D3 receptor expressed in human U2OS cells assessed as induction of EA-tagged beta-arrestin binding at 10 times Ki after 90 mins by chemoluminescence assay. It counts as cell-based.
In experiment [9] the target is T1, D(3) dopamine receptor. Kind of experiment: Agonist activity at human dopamine D3 receptor expressed in human U2OS cells assessed as inhibition of forskolin-dependent stimulation of adenylyl cyclase at 10 times Ki. It counts as functional, cell-based.

5-hydroxytryptamine receptor 2A (Homo sapiens), sequence (P28223 whole entry): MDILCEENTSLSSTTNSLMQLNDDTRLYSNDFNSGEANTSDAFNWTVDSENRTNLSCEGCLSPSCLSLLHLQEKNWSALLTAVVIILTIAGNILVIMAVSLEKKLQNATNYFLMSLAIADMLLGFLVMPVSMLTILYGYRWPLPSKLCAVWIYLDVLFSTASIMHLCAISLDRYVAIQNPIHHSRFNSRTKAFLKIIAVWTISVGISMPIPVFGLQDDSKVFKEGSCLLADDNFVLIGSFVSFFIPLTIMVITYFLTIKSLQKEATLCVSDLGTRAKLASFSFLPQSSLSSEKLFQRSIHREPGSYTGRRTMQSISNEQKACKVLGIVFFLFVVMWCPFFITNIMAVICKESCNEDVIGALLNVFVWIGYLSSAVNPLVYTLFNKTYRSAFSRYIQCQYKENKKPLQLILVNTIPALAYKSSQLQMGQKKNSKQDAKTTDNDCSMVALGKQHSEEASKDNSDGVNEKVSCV
D(2) dopamine receptor, sequence (P14416 whole entry): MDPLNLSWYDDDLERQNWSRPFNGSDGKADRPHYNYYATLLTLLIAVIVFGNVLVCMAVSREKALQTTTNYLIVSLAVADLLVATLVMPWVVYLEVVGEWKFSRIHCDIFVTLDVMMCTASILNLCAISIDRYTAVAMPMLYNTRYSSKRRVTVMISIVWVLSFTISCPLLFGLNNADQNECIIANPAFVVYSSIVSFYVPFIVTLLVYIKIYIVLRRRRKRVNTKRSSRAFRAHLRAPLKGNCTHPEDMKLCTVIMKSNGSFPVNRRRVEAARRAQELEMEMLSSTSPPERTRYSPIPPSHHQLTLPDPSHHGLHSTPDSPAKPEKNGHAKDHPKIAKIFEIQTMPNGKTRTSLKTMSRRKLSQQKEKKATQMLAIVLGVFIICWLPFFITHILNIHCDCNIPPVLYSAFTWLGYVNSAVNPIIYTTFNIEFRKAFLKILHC
T1 sequence (P35462 whole entry): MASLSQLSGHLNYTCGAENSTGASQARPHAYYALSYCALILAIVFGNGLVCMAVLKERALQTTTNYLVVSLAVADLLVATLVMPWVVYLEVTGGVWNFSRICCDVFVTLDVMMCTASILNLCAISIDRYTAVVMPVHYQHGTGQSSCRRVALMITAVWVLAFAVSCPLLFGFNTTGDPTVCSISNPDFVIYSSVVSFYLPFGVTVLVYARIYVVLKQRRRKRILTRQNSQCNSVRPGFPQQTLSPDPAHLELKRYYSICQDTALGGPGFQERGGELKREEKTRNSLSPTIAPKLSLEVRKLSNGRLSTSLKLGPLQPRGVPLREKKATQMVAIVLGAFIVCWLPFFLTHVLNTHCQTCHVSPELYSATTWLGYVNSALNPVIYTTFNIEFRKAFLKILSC

By Ki is commonly meant the equilibrium dissociation constant of an inhibitor or competing ligand from its target. A lower Ki goes with higher affinity. As to `COc1ccccc1N1CCC2(CCN(CCCSc3nnc(-c4ccccc4)n3C)CC2)CC1`, the inhibitory constant (Ki) in [1] came to 12 nM; in [2] it was 10900 nM; in experiment [3], 931 nM. Further, the outcome in experiment [4], in experiment [5] and in experiment [6] was Active.
With `Cn1c(SCCCN2CCC3(CC2)CCN(c2cccc(Cl)c2Cl)CC3)nnc1-c1ccccc1`, the inhibition constant (Ki) in [1] amounted to 82.4 nM; in [2], 7500 nM. Also, the Ratio Ki in experiment [7] amounted to 91.
Regarding `Cn1c(SCCCN2CC3(CCN3c3ccc(F)cc3)C2)nnc1-c1ccccc1`, the Ki in experiment [1] was 18200 nM; in experiment [2], more than 110000 nM. Besides, the Ratio Ki in experiment [7] was more than 6.
Turning to `COc1ccccc1N1CCN(CCCSc2nnc(-c3ccccc3)n2C)CC1`, the inhibition constant (Ki) amounted to 6.5 nM in experiment [1], 260 nM in experiment [2] and 0.22 nM in experiment [3].
As to `Cn1c(SCCCN2CCC3(CC2)CCN(c2ccccn2)CC3)nnc1-c1ccccc1`, the figures for the Ki in experiment [1] and in [2] were 871 nM and 83700 nM, respectively. Moreover, the Ratio Ki in experiment [7] was found to be 96.1.
As for `COc1ccccc1N1CCC2(CCN(CCCSc3nnc(-c4ccccc4)n3C)CC2)C1`, the Ki in [1] was found to be 19.6 nM; in experiment [2], 6170 nM; in experiment [3], 724 nM. The result in experiment [4] and in experiment [5] was Active. Further, the outcome in experiment [8] and in experiment [9] was inactive.
On to `COc1ccccc1N1CCC12CCN(CCCSc1nnc(-c3ccccc3)n1C)CC2`, for which the inhibitory constant (Ki) was found to be 169 nM in experiment [1] and 29300 nM in [2]. For the same compound, the Ratio Ki in experiment [7] was 173.
Consider `COc1ccccc1N1CCC2(CCN(CCCSc3nnc(-c4ccccc4)n3C)C2)C1` (racemic), for which the figures for the Ki in experiment [1] and in experiment [2] were 24.2 nM and 6370 nM, respectively. Further, the Ratio Ki in [7] worked out at 264. In addition, the outcome in [8] and in experiment [9] was inactive.
For `COc1ccccc1N1CC2(CCN(CCCSc3nnc(-c4ccccc4)n3C)CC2)C1`, the Ki in experiment [1] came to 235 nM; in [2], 37600 nM. Also, the Ratio Ki in [7] came out at 160.
`Cn1c(SCCCN2CCC3(CC2)CCN(c2ccc(F)cc2)CC3)nnc1-c1ccccc1`: the Ki in [1] is 25.6 nM; in [2], 9790 nM; in experiment [3] it was 587 nM. Besides, the Ratio Ki in experiment [7] turned out to be 383. Also, the outcome in experiment [4] and in experiment [5] was Active. The result in [8] and in experiment [9] was inactive.
Consider `Cn1c(SCCCN2CCC3(CC2)CCN(c2cccc(C#N)c2)CC3)nnc1-c1ccccc1`, for which the inhibition constant Ki in experiment [1] was found to be 438 nM; in experiment [2] it was 57100 nM. Besides, the Ratio Ki in experiment [7] worked out at 130.
On to `COc1ccccc1N1CC2(CN(CCCSc3nnc(-c4ccccc4)n3C)C2)C1`, for which the Ki in experiment [1] stood at 833 nM; in [2], 21200 nM. The Ratio Ki in experiment [7] was determined as 25.5.
Taken in the same sequence, the figures for `COc1ccc(N2CCC3(CCN(CCCSc4nnc(-c5ccccc5)n4C)CC3)CC2)cc1` were 97.7 nM, 105000 nM and 1070.
Turning to `COc1ccccc1N1CCC12CN(CCCSc1nnc(-c3ccccc3)n1C)C2`, the Ki in [1] was determined as 4790 nM; in experiment [2] it was 115000 nM. Further, the Ratio Ki in [7] was 24.
On to `COc1ccccc1N1CCC2(CN(CCCSc3nnc(-c4ccccc4)n3C)C2)C1`, for which the Ki in [1] turned out to be 192 nM; in [2] it was 60200 nM. In [7], the Ratio Ki was 313.
